Test [1] deals with T1, Adenosine receptor A1 (Homo sapiens) (UniProt P30542).
T1 sequence (whole entry): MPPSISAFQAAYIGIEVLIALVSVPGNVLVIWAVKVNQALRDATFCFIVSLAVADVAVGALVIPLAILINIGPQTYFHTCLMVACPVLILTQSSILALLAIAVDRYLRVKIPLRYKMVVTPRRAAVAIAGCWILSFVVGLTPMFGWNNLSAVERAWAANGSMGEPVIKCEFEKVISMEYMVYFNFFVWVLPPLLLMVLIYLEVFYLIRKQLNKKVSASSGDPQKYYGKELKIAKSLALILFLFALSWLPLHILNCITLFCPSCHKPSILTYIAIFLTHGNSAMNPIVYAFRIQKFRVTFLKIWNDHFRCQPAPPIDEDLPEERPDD
Nature of the test: Percent change in cAMP content of CHO (Chinese hamster ovary) cells expressing human Adenosine A1 receptor at 0.1 uM. The test is classed as functional, cell-based. Summed up:
(§1)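 CHO cells stably expressing human A1 receptor (~8000 fmol/mg protein) were grown in Ham's F-12 with 10% FBS and G-418 for 48 h to confluence. HCl (50 mM final) stopped the reaction, and cAMP was measured by radioimmunoassay. Values are % change versus no-compound control, mean ± SEM of six experiments.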

In test [2] the target is Adenosine receptor A2a (Homo sapiens) (UniProt P29274). Nature of the test: Ability to displace the binding of [3H]-ZM 241385, to the ligand binding site of CHO:hA2A (human Adenosine A2A receptor) at concentration of 10 uM. Summed up: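 CHO:hA2A membranes (100 µg protein, ADA-treated) were incubated with 2 nM [3H]ZM 241385 in Tris-HCl with MgCl2, pH 7.4, for 60 min at 4 °C, with compound from DMSO (1% final). Nonspecific binding was taken with 1 µM ZM241385. After filtration, results are % displacement by 10 µM compound, ±STD, n = 3.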

The target of test [3] is T1, Adenosine receptor A1 (Homo sapiens). Description: Dissociation of [3H]CCPA from Adenosine A1 receptor in CHO cells at 10 uM as percent K-1. Type of test: cell-based. Summed up: (§2)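 [3H]CCPA was bound to ADA-treated CHO:hA1 membranes in 50 mM Tris-HCl pH 7.4 at 25 °C. Dissociation was started by adding R-PIA (1 µM) with test agent (10 µM), and specific binding was measured 2–180 min afterwards. Kinetic fits gave t1/2 and K-1, expressed as % change from control. Values are the mean of three experiments.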

Test [4] has as its target T2, Adenosine receptor A3 (Homo sapiens) (UniProt P0DMS8).
T2 sequence (whole entry): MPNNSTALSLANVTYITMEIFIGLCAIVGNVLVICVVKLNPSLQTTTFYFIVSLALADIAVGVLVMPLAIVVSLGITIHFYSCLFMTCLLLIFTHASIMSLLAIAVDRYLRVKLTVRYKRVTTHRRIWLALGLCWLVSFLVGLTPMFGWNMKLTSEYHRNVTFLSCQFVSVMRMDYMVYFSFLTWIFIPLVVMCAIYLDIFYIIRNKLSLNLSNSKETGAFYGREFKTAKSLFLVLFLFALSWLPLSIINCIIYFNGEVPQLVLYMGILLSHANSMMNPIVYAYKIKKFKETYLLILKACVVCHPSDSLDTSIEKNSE
Description: Ability to displace the binding of [3H]-MRE 3008-F20 to the ligand binding site of CHO:hA3 (human Adenosine receptor) at concentration of 10 uM. The method, boiled down: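 Assays used 2 nM [3H]MRE 3008F20 on CHO:hA3 membranes (100 µg protein, ADA-treated) for 150 min at 4 °C, in Tris-HCl with MgCl2 and 1 mM EDTA, pH 7.4, with compound from DMSO (1% final). Bound ligand was separated by filtration. Results are % displacement by 10 µM compound, ±STD, n = 3.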

Test [5] concerns the target T1, Adenosine receptor A1 (Homo sapiens). Nature of the test: Percent change in cAMP in CHO cells expressing human Adenosine A1 receptor at 1 uM. The test is classed as functional, cell-based. Summed up: as §1
The target is the same in test [6]. Description: Percent change in cAMP content of CHO (Chinese hamster ovary) cells expressing human Adenosine A1 receptor at 10 uM. Type of test: functional, cell-based. Summed up: as §1
Test [7] has the same target. Nature of the test: Dissociation rate of [3H]CCPA from Adenosine A1 receptor expressing CHO cells at 10 uM as percent t1/2. The test is classed as cell-based. The method, boiled down: as §2
Test [8] shares this target. Description: Percent change in cAMP content of CHO (Chinese hamster ovary) cells expressing human Adenosine A1 receptor at 0.01 uM. The test is classed as functional, cell-based. The method, boiled down: as §1
Test [9] shares this target. Description: Ability to displace the binding of [3H]DPCPX to the ligand binding site of CHO:hA1 (human Adenosine A1 receptor) at concentration of 10 uM. Summed up:
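Membranes came from hypotonic lysis of CHO:hA1 cells, a 100 000g pellet and ADA 2 U/mL treatment for 30 min at 37 °C. Membranes (100 µg protein) were incubated with 1 nM [3H]DPCPX in Tris-HCl pH 7.4 for 150 min at 25 °C, with compound added from DMSO (1% final). Nonspecific binding was taken with 1 µM DPCPX, and bound ligand was separated on GF/B filters.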

The target is the same in test [10]. Nature of the test: Percent change in cAMP content of CHO (Chinese hamster ovary) cells expressing human Adenosine A1 receptor at 1 uM. The test is classed as functional, cell-based. The method, boiled down:
as §1

Adenosine receptor A2a (Homo sapiens), sequence (P29274 whole entry): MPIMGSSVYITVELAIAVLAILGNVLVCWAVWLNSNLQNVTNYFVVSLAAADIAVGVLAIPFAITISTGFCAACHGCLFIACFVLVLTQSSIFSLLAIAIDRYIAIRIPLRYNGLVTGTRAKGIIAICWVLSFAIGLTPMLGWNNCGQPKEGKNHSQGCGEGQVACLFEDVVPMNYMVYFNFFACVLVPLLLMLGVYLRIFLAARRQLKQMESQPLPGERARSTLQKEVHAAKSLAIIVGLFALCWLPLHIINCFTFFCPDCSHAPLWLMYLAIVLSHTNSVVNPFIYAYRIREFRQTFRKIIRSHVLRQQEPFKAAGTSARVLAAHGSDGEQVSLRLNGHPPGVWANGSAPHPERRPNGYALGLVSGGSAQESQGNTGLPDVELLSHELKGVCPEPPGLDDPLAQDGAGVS

As usually defined, the inhibition is the change of the read-out against control, counted positive when it falls. The low end stands for a weak effect, the high end for a strong effect. Regarding `Cc1sc(N)c(C(=O)c2cccc3ccccc23)c1C`, the Change is -3% in [1], 6% in [5], -45% in [6] and -0.6% in test [8]. For the same compound, the values for the inhibition in [2], in [4] and in test [9] were -0%, 18% and -0%, respectively. Moreover, the K-1 decrease in test [3] was found to be 46%. Moreover, the T1/2 increase in test [7] came to 85%.

As to `Nc1sc2c(c1C(=O)c1ccc(Br)c3ccccc13)CCC2`, the Change was -14% in test [10], 19% in [1], -67% in test [6] and 3% in test [8]. Also, the inhibition is -0% in [2], 22% in test [4] and -0% in [9]. The compound further yielded a K-1 decrease in [3] of 4%. In addition, the T1/2 increase in test [7] was determined as 4%.

(Values after ChEMBL document CHEMBL1145774, “Synthesis and biological effects of novel 2-amino-3-naphthoylthiophenes as allosteric enhancers of the A1 adenosine receptor” (J Med Chem, 2003).)
